# What was measured:
# [1] = Octanol:water partition coefficient is evaluated; type: physicochemical
# [2] = system: Mus musculus; assay: Percent amount of compound was determined in liver per gram of tissue after 5 min of administration at a dose of 3-39 mg/Kg; range is 4.2-165; type: functional, organism-based
# [3] = system: Mus musculus; assay: BPI index was determined at 5 min after subcutaneous administration; type: functional
# How it was run: (§1)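 Balb-c mice (20 ± 2 g) received a single sc injection of the ¹⁴C-labeled ester in 0.5 mL of 25% propylene glycol in water. Brain and liver were removed at 5 min, weighed and homogenized in urea/SDS/EDTA phosphate protein solvent (pH 7.6). Aliquots were counted for ¹⁴C by liquid scintillation. BPI = brain amount per g as % of liver amount per g. Mean ± SEM, n = 3.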
# [4] = system: Mus musculus; assay: Ability to penetrate the blood-brain barrier of mice was evaluated by measuring the brain penetration index (BPI) at dose 3-39 mg/Kg, administered subcutaneously; range is 0.04-1.81; type: functional, organism-based
# [5] = system: Mus musculus; assay: BPI index was determined at 5 min after subcutaneous administration to mice; type: functional; how it was run: as §1
# [6] = system: Mus musculus; assay: Compound was evaluated for the effect on the uptake in mouse brain, at dose 78 mg/Kg (ip) after a time period of 15 min; type: functional, organism-based
# How it was run: (§2)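 Mice received a single systemic dose (ip or sc) of ¹⁴C-labeled compound in 0.5 mL of 0.14 N saline or 25% propylene glycol/water, depending on the compound. Brain was taken at the stated time and homogenized in 8 mL of 1% SDS/6 M urea/EDTA in 0.03 M phosphate (pH 7.4). Aliquots were counted by liquid scintillation and expressed as nmol/g brain.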
# [7] = system: Mus musculus; assay: Compound was evaluated for the effect on the uptake in mouse brain, at dose 78 mg/Kg (ip) after a time period of 30 min; type: functional, organism-based; how it was run: as §2
# [8] = system: Mus musculus; assay: Percent amount of compound was determined in liver per gram of tissue after 5 min of administration at a dose of 67 mg/kg; type: functional, organism-based; set-up: dose 67 mg/kg; how it was run: as §1
# [9] = system: Mus musculus; assay: Ability to penetrate the blood-brain barrier of mice was evaluated by measuring the brain penetration index (BPI) at dose 67 mg/Kg, administered subcutaneously; type: functional, organism-based; how it was run: as §1
# [10] = system: Mus musculus; assay: Compound was evaluated for the effect on the uptake in mouse brain, at dose 78 mg/kg (ip) after a time period of 5 min; type: functional, organism-based; set-up: dose 78 mg/kg; how it was run: as §2
Structure (SMILES),K [1],Uptake [2],BPI [3],Uptake [4],BPI [5],Uptake [6],Uptake [7],Uptake [8],Uptake [9],Uptake [10]
NCCCC(=O)O [GAMMA-AMINOBUTYRIC ACID],0.004,4.2 nM/g,0.96,0.04 nM/g,,,,,,
NCCCC(=O)OCC(O)CO.O=C(O)C(F)(F)F (stereo unspecified),0.01,,,,3,14 nM/g,16.4 nM/g,157 nM/g,4.8 nM/g,4.8 nM/g

# Reference: ChEMBL document CHEMBL1123057, “gamma-Aminobutyric acid esters. 2. Synthesis, brain uptake, and pharmacological properties of lipid esters of gamma-aminobutyric acid” (J Med Chem, 1985)
